This note sets out measurements from PMC10694180 (Heliyon, 2023).

“Also recorded” adds a separate entry of the source. Read-outs that look alike come from different tables or passages of the source.

In data set [1] the test system is hypoxia induced ID8 mouse ovarian epithelial cell line. Put plainly: MTT assay, hypoxia induced ovarian cancer cell line ID8. The data set is classed as cell-based. Conditions: for inhibition of cell proliferation: ID8 cells, 50 μM concentration; for IC50: 72 h. Put shortly:
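Hypoxia-induced mouse ID8 ovarian epithelial cells were seeded in 96-well plates and exposed to test compound or control. MTT was added 72 h after drug addition, and the resuspended formazan was read by absorbance. Growth inhibition (%) = [1 − (A/B)] × 100, where A is treated wells and B is control wells; n = 3.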

Data set [2] has as its target Hypoxia-inducible factor 1-alpha (HIF-1α) (Mus musculus, UniProt Q61221). The experiment in a line: Quantitative HIF-1α inhibitory assay. The format is cell-based. Conditions: ELISA, cell extracts, 50 μM concentration (Fig. 3). An outline of the steps: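 Mouse HIF-1α quantified with a simple-step ELISA kit run per the manufacturer. Cell lysate concentrates from fresh material were added to wells coated with double-stranded DNA carrying HIF-1α-binding HREs. Bound HIF-1α was detected with a primary mouse anti-HIF-1α antibody and a labelled secondary anti-mouse antibody, and absorbance was read at 450 nm.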

Data set [3] in a line: Solubility data of synthesized compounds. The data set is classed as physicochemical. Conditions: solvents: DMSO, ethanol, ethanolic water.
The mark [4] stands for this setting: read-out: IC50 (μM), viability of Ovarian cancer cell lines ID8, hypoxia induced ID8, MTT, n = 3.
The mark [5] stands for this setting: Mus musculus, Epithelial cell, read-out: IC50 (μM), viability of Ovarian cancer cell lines ID8, hypoxia induced ID8, MTT, 72 h, n = 3.

Sequence of Hypoxia-inducible factor 1-alpha (HIF-1α) (Q61221 whole entry): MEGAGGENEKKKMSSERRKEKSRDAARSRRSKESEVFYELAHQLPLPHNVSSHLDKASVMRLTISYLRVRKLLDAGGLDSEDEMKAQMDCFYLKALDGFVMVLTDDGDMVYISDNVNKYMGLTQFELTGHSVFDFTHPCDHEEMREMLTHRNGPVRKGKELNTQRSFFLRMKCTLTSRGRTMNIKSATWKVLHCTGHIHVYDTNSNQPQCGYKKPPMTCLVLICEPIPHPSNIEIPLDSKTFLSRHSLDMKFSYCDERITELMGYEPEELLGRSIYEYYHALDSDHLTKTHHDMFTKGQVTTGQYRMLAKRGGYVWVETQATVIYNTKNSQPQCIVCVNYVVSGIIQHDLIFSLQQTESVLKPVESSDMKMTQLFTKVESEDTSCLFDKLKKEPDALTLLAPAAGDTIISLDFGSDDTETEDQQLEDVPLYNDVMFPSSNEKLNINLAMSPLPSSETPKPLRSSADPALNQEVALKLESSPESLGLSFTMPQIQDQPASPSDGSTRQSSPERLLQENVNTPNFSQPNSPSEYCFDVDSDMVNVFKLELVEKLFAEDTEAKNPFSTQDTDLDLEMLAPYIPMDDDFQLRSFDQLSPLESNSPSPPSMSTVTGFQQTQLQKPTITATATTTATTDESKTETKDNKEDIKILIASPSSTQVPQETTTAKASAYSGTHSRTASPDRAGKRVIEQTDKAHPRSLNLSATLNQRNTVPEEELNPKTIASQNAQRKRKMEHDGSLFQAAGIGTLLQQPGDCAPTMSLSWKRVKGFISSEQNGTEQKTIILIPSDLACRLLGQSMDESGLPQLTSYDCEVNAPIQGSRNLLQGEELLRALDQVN

For the compound `N.N.[Cl][Pt][Cl]` [Cisplatin, reference compound], the “inhibition of cell proliferation” value in data set [1] was 60%. For the same compound, the IC50 in data set [1] (setting [4]) worked out at 8.5 ± 0.23 µM; in data set [1] (read-out: IC50 (μM), viability of Ovarian cancer cell lines ID8, hypoxia induced ID8, MTT, n = 3, listed as cisplatin), 8.5 µM. `O=C(CN1CCOCC1)N1CCOCC1` [Compound 1a, 1,2-di (morpholin-4-yl) ethanone]: in data set [1] (setting [5]), the IC50 is 23.9 ± 0.61 µM. Regarding `O=C(CN1CCCC1)N1CCOCC1` [Compound 1b, 1-(morpholin-4-yl)-2-(pyrrolidin-1-yl) ethanone], in data set [1] (setting [5]), the IC50 came out at 14.8 ± 0.7 µM. Turning to `O=C(CNc1ccccn1)N1CCOCC1` [Compound 1c, 1-(morpholin-4-yl)-2-(pyridin-2-ylamino) ethanone], the IC50 in data set [1] (setting [5]) was determined as 15.7 ± 0.64 µM. Also, the “inhibition of HIF-1α” value in data set [2] was “significant inhibitory effects; also recorded: optimal activity; also recorded: promising activities”. On to `COc1cccc(NCC(=O)N2CCOCC2)c1` [Compound 1d, 2-[(3-methoxyphenyl)amino]-1-(morpholin-4-yl) ethanone], for which, in data set [1] (setting [5]), the IC50 came out at 25.3 ± 0.82 µM. For the same compound, the “inhibition of HIF-1α” value in data set [2] was “lesser inhibition”. Turning to `COc1ccc(NCC(=O)N2CCOCC2)cc1` [Compound 1e, 2-[(4-methoxyphenyl)amino]-1-(morpholin-4-yl)ethanone], in data set [1] (setting [5]), the IC50 stood at 26.4 ± 0.72 µM. As to `COc1ccccc1NCC(=O)N1CCOCC1` [Compound 1f, 2-[(2-methoxyphenyl)amino]-1-(morpholin-4-yl) ethanone], in data set [1] (setting [5]), the IC50 is 158.4 ± 0.66 µM. Turning to `O=C(COc1ccccc1)N1CCOCC1` [Compound 1g, 1-(morpholin-4-yl)-2-phenoxyethanone], in data set [1] (setting [5]), the IC50 came out at 146.1 ± 0.56 µM. For the same compound, in data set [3], the solubility result is “only soluble in DMSO”. As for `O=C(CNc1ccc(F)cc1)N1CCOCC1` [Compound 1h, 2-[(4-fluorophenyl)amino]-1-(morpholin-4-yl) ethanone], the “inhibition of cell proliferation” value in data set [1] was “maximum inhibition”. The IC50 came out at 9.4 µM in data set [1] (setting [5]) and 9.41 ± 0.73 µM in data set [1] (setting [4]). In addition, the “inhibition of HIF-1α” value in data set [2] was “significant inhibitory effects; also recorded: optimal activity; also recorded: good inhibition”. On to `Cc1ccc(C(C)C)c(OCC(=O)N2CCOCC2)c1` [Compound 1i, 2-[5-methyl-2-(propan-2-yl)phenoxy]-1-(morpholin-4-yl) ethanone], for which the “inhibition of cell proliferation” value in data set [1] is reported as “maximum inhibition”. For the same compound, the IC50 in data set [1] (setting [5]) turned out to be 11.2 ± 0.22 µM. Besides, the “inhibition of HIF-1α” value in data set [2] is given as “significant inhibitory effects; also recorded: optimal activity; also recorded: good inhibition”. On to `O=C(CNCc1ccc(Cl)cc1)N1CCOCC1` [Compound 1j, 2-[(4-chlorobenzyl)amino]-1-(morpholin-4-yl) ethanone], for which, in data set [1] (setting [5]), the IC50 was determined as 21.49 ± 0.11 µM. The solubility entry in data set [3] is “only soluble in DMSO”.

`O=C(CNCc1ccc(F)cc1)N1CCOCC1` [Compound 1k, 2-[(4-fluorobenzyl)amino]-1-(morpholin-4-yl) ethanone]: the IC50 in data set [1] (setting [5]) stood at 64.2 ± 0.88 µM. On to `O=C(CNc1nnc(-c2ccccc2)o1)N1CCOCC1` [Compound 1l, 1-(morpholin-4-yl)-2-[(5-phenyl-1,3,4-oxadiazol-2-yl)amino] ethanone], for which the figures for the IC50 in data set [1] (setting [5]) and in data set [1] (setting [4]) were 15.6 µM and 15.6 ± 0.77 µM, respectively. For the same compound, the inhibition at 50 µM in data set [1] (Mus musculus, ID8, read-out: inhibition of cell proliferation) was 60%. As for `O=C(CSc1nc2ccccc2s1)N1CCOCC1` [Compound 1m, 2-(1,3-benzothiazol-2-ylsulfanyl)-1-(morpholin-4-yl) ethanone], the IC50 in data set [1] (setting [5]) was found to be 32.4 ± 0.67 µM. `O=C(CNCc1ccccc1)N1CCOCC1` [Compound 1n, 2-(benzylamino)-1-(morpholin-4-yl) ethanone]: the IC50 in data set [1] (setting [5]) came to 47.9 ± 0.75 µM. In addition, the solubility result in data set [3] is listed as “only soluble in DMSO”.
